A selection: hits, their analogues and other compounds. The true share with any hit is near 2.1%.
ARNT TACC3 PPI – disruptors of ARNT/TACC3 protein interaction, primary screen, biochemical, AlphaScreen, single concentration | AlphaScreen His-ARNT PAS-B/GST-TACC3 binding, luminescence; TACC3 fragment carries E629A point mutation | inhibition, % at 9.99 µM | hit rate 0.66% among 390,000;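 active = mean inhibition of replicates at least 50% and at least half of replicates each reaching 50%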
cardiac RTF act – cardiac RTF calcium sensitivity activators, primary screen, biochemical, IANBD-TnC fluorescence, EC20 calcium; Troponin I, cardiac muscle (Homo sapiens) + Troponin T, cardiac muscle (Homo sapiens) + …; IANBD-labeled TnC RTF fluorescence at EC20 calcium; 0% EC20 calcium, 100% full calcium; activation, % at 7.2 µM; hit rate 0.24% among 340,000;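 active = activation above the mean over all tested compounds plus 3 SD, cut at about 30% in these data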;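 also: rise in fluorescence read as greater calcium sensitivity of cardiac thin filaments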
RTF Ca sens inh – cardiac RTF calcium sensitivity inhibitors, primary screen, biochemical, IANBD-TnC fluorescence, EC70 calcium. Troponin I, cardiac muscle (Homo sapiens) + Troponin T, cardiac muscle (Homo sapiens) + …. IANBD-labeled cardiac RTF, Ca2+ fluorescence. inhibition, % at 7.15 µM. hit rate 0.12% among 340,000. AID 493244, 2011;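 active = inhibition above the mean inhibition of all tested compounds plus 3 SD, cut at about 17% in these data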;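 also: assay run at fixed EC70 calcium of 1.6 mM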
UCH37 inh – inhibitors of human UCH37 deubiquitinase, primary screen, biochemical, Ub-AMC cleavage, fluorescence; purified proteasome/UCH37; inhibition, % (test concentration not listed); hit rate 0.33% among 330,000; Ubiquitin carboxyl-terminal hydrolase isozyme L5 (Homo sapiens), Q9Y5K5; AID 588478, 2011;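 active = mean inhibition over replicate wells above about 20%, limit read from the data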
Target sequence (Q9Y5K5 whole entry, looked up): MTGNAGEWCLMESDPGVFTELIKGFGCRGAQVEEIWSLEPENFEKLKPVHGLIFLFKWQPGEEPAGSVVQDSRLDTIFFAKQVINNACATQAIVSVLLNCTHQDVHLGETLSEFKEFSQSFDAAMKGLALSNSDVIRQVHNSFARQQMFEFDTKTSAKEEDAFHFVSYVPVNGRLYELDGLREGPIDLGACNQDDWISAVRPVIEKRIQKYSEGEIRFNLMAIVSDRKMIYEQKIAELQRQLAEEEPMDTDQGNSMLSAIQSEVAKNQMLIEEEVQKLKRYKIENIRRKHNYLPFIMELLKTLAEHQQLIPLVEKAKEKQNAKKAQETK
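Material: human UCH37 enzyme supplied as purified proteasome complex. Measure: % inhibition of Ub-AMC cleavage fluorescence. Medium: pH 7.4 Tris-HCl (50 mM) with ovalbumin, ATP-MgCl2, DTT. Times: 30 min preincubation with enzyme, 25 min cleavage at room temperature. Detection: AMC fluorescence intensity at 355/460 nm.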
Efflux pump mplx – inhibitors of Candida efflux pumps in yeast, primary screen, S. cerevisiae, Nile Red, multiplex; S. cerevisiae Candida pump triplex; inhibition, % at 10 µM; hit rate 0.44% among 330,000; AID 485275, 2010;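 active = plate passing quality check with inhibition over a set limit, or well fluorescence over plate mean plus 4 SD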;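 also: Nile Red retained in pooled yeast measured as flow cytometry median fluorescence; higher means more Nile Red kept so more efflux inhibition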
Mot1-301 SUMO – yeast Mot1-301 growth rescue at high temperature, primary screen, SUMOylation pathway inhibitor project, S. cerevisiae, ATP luminescence, 38.5C; growth rescue, % at 18.8 µM; hit rate 1% among 320,000; S. cerevisiae Mot1-301 growth rescue; percent above DMSO median, 100 means doubled;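 active = every valid replicate shows activation above 250% relative to neutral control wells; inactive = the rest, any valid replicate at or below 250%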
Yeast Mot1 SUMO – growth restoration of Mot1-301 yeast on galactose, dose response, SUMO pathway inhibitor project, whole organism, S. cerevisiae, ATP luminescence, cherry-picked samples | shares compounds with Mot1-301 SUMO | S. cerevisiae Mot1-301 galactose growth, 24 h; -100 = growth of slx-deleted rescue strain | growth activity, percent, % at 42 µM | 2,300 tested, under 10 active | AID 493004, 2010;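 active = Signal drops as the depositor expects, and the fitted half-maximal dose is no more than ten times the top valid tested dose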;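 also: more negative values mean stronger growth rescue toward the control strain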
Of the large screens only hits and unclear results are named; the others gave an inactive call (follow-up assays come after a bar, where shown).

CCCc1nc2ccccc2c(=O)n1N=Cc1ccccc1O	none (no result: ARNT TACC3 PPI, cardiac RTF act, RTF Ca sens inh, Efflux pump mplx, Mot1-301 SUMO)
CN(CC(=O)Nc1ccc(F)cc1)C(=O)CSc1nc2ncc(Cl)cc2[nH]1	none
Cc1ccc(S(=O)(=O)NC(Cc2ccccc2)C(=O)NN)cc1 (stereo not drawn)	none
COc1ccc2nc(SCC(=O)N(C)CC(=O)Nc3ccc(F)cc3)[nH]c2c1	Mot1-301 SUMO 558 | Yeast Mot1 SUMO inactive
CCCCN=C1NC(=O)C(CC(=O)NCCc2ccc(OC)cc2)S1 (stereo not drawn)	none
COCCN1C=C(C(=O)OC)C(c2ccc3c(c2)OCO3)C(C(=O)OC)=C1	none
CCC(=O)Nc1ccc2c(c1)C(=O)N(C)C2=O	none
Cc1ccc(NC(=O)C(=O)NCC2CCCN2S(=O)(=O)c2cccs2)cc1 (stereo not drawn)	Mot1-301 SUMO 464 | Yeast Mot1 SUMO inactive
c1ccc(-c2cnnc(N3CCOCC3)n2)cc1	none
CCN(CC)CCn1c(=S)[nH]c2cc3c(cc2c1=O)OCO3	none
COc1ccc(S(=O)(=O)N2CCCC2CNC(=O)C(=O)NCc2ccccn2)cc1 (stereo not drawn)	Mot1-301 SUMO 440 | Yeast Mot1 SUMO inactive
CC(=NNC(=O)c1cccs1)c1ccncc1	none (no result: ARNT TACC3 PPI, cardiac RTF act, RTF Ca sens inh, Efflux pump mplx, Mot1-301 SUMO)
c1ccc(Cc2nnc3n2CCCCC3)cc1	none
Nc1cc(Cl)ccc1N1CCOCC1	Mot1-301 SUMO 465 | Yeast Mot1 SUMO inactive
CC(C)(C)NS(=O)(=O)c1ccc(Oc2ncc(C(F)(F)F)cc2Cl)cc1	none
Cn1cnnc1-c1cccc(NS(=O)(=O)c2ccc(N3CCCC3=O)cc2)c1	Mot1-301 SUMO active | Yeast Mot1 SUMO inactive
O=C(Oc1ccc2c(c1)OCO2)c1cccs1	Mot1-301 SUMO 478 (no result: ARNT TACC3 PPI) | Yeast Mot1 SUMO inactive
O=C(Nc1nc(-c2ccccn2)cs1)c1cc2ccccc2o1	ARNT TACC3 PPI 66
Cc1c(F)cccc1NS(=O)(=O)c1ccc(N2CCCC2=O)cc1	none (no result: UCH37 inh, Efflux pump mplx, Mot1-301 SUMO)
N#Cc1ccc(Oc2ccc(S(=O)(=O)N3CCCCC3)cn2)cc1	Mot1-301 SUMO 764 | Yeast Mot1 SUMO inactive
O=C(COc1ccc(Cl)cc1Cl)NN=CC1CC=CCC1 (stereo not drawn)	none (no result: ARNT TACC3 PPI, cardiac RTF act, RTF Ca sens inh, Efflux pump mplx, Mot1-301 SUMO)
COc1ccc(CC(=NOC(C)=O)c2ccc(OC)cc2)cc1	none (no result: ARNT TACC3 PPI, cardiac RTF act, RTF Ca sens inh, Efflux pump mplx, Mot1-301 SUMO)
O=C1COc2ccc(C(=O)COC(=O)c3ncc(Cl)c(Cl)c3Cl)cc2N1	Mot1-301 SUMO 851 | Yeast Mot1 SUMO inactive
Cc1sc(NC(=O)CSC2=NCCS2)nc1-c1ccccc1	Mot1-301 SUMO 722 (no result: ARNT TACC3 PPI, UCH37 inh) | Yeast Mot1 SUMO inactive
COC(=O)c1ccc2c(C)c(C3(O)CCCCC3)[nH]c2c1	none
Cc1cc(-c2ccc(Cl)cc2Cl)c(C#N)c(=O)[nH]1	Mot1-301 SUMO 418 | Yeast Mot1 SUMO inactive
O=C(Nc1ccc2c(c1)CCCN2C(=O)c1cccs1)c1cccc(F)c1	Mot1-301 SUMO 566 | Yeast Mot1 SUMO inactive
Cc1nnc2sc(SCC(=O)N3CCC(C)CC3)nn2c1=O	ARNT TACC3 PPI 63
CCn1c(SCC(N)=O)nnc1-c1cc2c(C)nn(-c3ccccc3)c2s1	Mot1-301 SUMO active | Yeast Mot1 SUMO inactive
Cc1[nH]n(-c2ccc(Cl)cc2)c(=O)c1/C=N/c1nnc(-c2ccccc2)s1	ARNT TACC3 PPI active (no result: UCH37 inh)
CCOC(=O)c1c(C)[nH]c2c1cc(O)c1ccccc12	Mot1-301 SUMO 769 | Yeast Mot1 SUMO inactive
O=[N+]([O-])c1ccc(-c2csc(N3CCc4ccccc4C3)n2)cc1	Mot1-301 SUMO 367 | Yeast Mot1 SUMO inactive
CN(C)c1ccc(/C=C(/C(=O)c2ccc(Cl)cc2Cl)n2cncn2)cc1	Mot1-301 SUMO 308
CC(=NO)C(=O)C(CN1CCCCC1)CN1CCCCC1	none (no result: ARNT TACC3 PPI, cardiac RTF act, RTF Ca sens inh, Efflux pump mplx, Mot1-301 SUMO)
CCOc1ccc2nc(CN3CCN(Cc4ccccc4OCC)C(CCO)C3)ccc2c1 (stereo not drawn)	Mot1-301 SUMO 511 | Yeast Mot1 SUMO inactive
COc1cc(Br)c(/C=C/c2ccc3cccc(O)c3n2)cc1OC	none
CN(C)c1ccc(C=NNC(=S)NCc2ccco2)cc1	none (no result: ARNT TACC3 PPI, cardiac RTF act, RTF Ca sens inh, Efflux pump mplx, Mot1-301 SUMO)
COc1ccccc1-c1nc2sc(=Cc3cccs3)c(=O)n2n1	none (no result: ARNT TACC3 PPI, cardiac RTF act, RTF Ca sens inh, Efflux pump mplx, Mot1-301 SUMO)
Cc1ccc(C(=O)ON=C2CCCc3ccccc32)cc1	none (no result: ARNT TACC3 PPI, cardiac RTF act, RTF Ca sens inh, Efflux pump mplx, Mot1-301 SUMO)
Cc1cc(C(=O)N/N=C/c2ccc3c(c2)OCO3)c2ccccc2n1	Mot1-301 SUMO 856 (no result: UCH37 inh) | Yeast Mot1 SUMO inactive
CCOc1ccc(C(=O)c2cccs2)cc1	Mot1-301 SUMO 387 | Yeast Mot1 SUMO inactive
Cc1ccccc1NC(=O)CSc1nn2c(=O)c(C)nnc2s1	ARNT TACC3 PPI 51
O=C(COc1cnc2ccccc2n1)NCCC1=CCCCC1	Mot1-301 SUMO active | Yeast Mot1 SUMO inactive
Cc1ccc(NC(=O)CSc2nn(-c3ccc(Cl)cc3)c(=S)s2)cc1S(=O)(=O)N(C)C	none
CCCCC(=O)N/N=C/c1ccc(Sc2cccc3cccnc23)o1	ARNT TACC3 PPI 54.2 (no result: UCH37 inh)
Cc1cc(C)cc(N2C(=O)CC(Sc3ncn[nH]3)C2=O)c1 (stereo not drawn)	Mot1-301 SUMO 452 | Yeast Mot1 SUMO inactive
Cc1[nH]n(-c2ccccc2)c(=O)c1C=NNc1nncc(-c2ccccc2)n1	none (no result: ARNT TACC3 PPI, cardiac RTF act, RTF Ca sens inh, Efflux pump mplx, Mot1-301 SUMO)
O=C(CSc1nc(-c2ccccc2)cc(=O)[nH]1)Nc1ccc(Br)cc1	Mot1-301 SUMO 422.5 | Yeast Mot1 SUMO inactive
Cc1ccc(C=NN2CCN(C3c4ccccc4-c4ccccc43)CC2)s1	none (no result: ARNT TACC3 PPI, cardiac RTF act, RTF Ca sens inh, Efflux pump mplx, Mot1-301 SUMO)
CSc1ccccc1-c1nc(-c2ccncc2)no1	Mot1-301 SUMO 718 | Yeast Mot1 SUMO inactive
O=C(CSc1ccccn1)N1CCN(c2ccccc2)CC1	none
COC(=O)c1cc(Cl)c(NC(=O)C(C)C)cc1OC	Mot1-301 SUMO 661 (no result: ARNT TACC3 PPI) | Yeast Mot1 SUMO inactive
O=S1(=O)NC(c2ccccc2)CC(CC2CCCCC2)O1 (stereo not drawn)	Mot1-301 SUMO 943 (no result: ARNT TACC3 PPI, UCH37 inh) | Yeast Mot1 SUMO inactive
CCOC(=O)CC(C)=NNC(=O)c1cccs1	none (no result: ARNT TACC3 PPI, cardiac RTF act, RTF Ca sens inh, Efflux pump mplx, Mot1-301 SUMO)
Cc1ccccc1-n1ncc2c([N+](=O)[O-])cc([N+](=O)[O-])cc21	Mot1-301 SUMO 421 (no result: UCH37 inh) | Yeast Mot1 SUMO inactive
